Laboratory results taken from ChEMBL document CHEMBL4689842, “EUbOPEN Chemogenomics Library wave 1” (2021).

Test system: HEK-293T
Experiment: Multiplex assay against HEK293T;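 as to Population Tubulin-Different-Phenotype (%): share of the cells with healthy nuclei that show this phenotype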
Assay type: toxicity, cell-based
Details: human
How it was run: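 At seeding, live cells were stained with Hoechst33342, BioTracker Green Microtubule Cytoskeleton Dye, MitoTracker Red and Annexin V Alexa Fluor 680. After compound addition they were imaged on a CQ1 microscope at 37°C and 5% CO2, and CellPathfinder machine-learning gating sorted them into Hoechst high-intensity objects or normal cells, with normal cells further split into healthy, pyknosed or fragmented nuclei and pyknosed cells into mitotic or apoptotic. Tubulin, mitochondrial-mass and membrane-permeability phenotypes are given as per cents of cells with healthy nuclei.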

[1] = 12 h, 1 µM, compound concentration 1 uM, replicate 1
[2] = 12 h, 1 µM, compound concentration 1 uM, replicate 2
[3] = 12 h, 10 µM, compound concentration 10 uM, replicate 1
[4] = 12 h, 10 µM, compound concentration 10 uM, replicate 2
[5] = 24 h, 1 µM, compound concentration 1 uM, replicate 1
[6] = 24 h, 1 µM, compound concentration 1 uM, replicate 2
[7] = 24 h, 10 µM, compound concentration 10 uM, replicate 1
[8] = 24 h, 10 µM, compound concentration 10 uM, replicate 2
[9] = 48 h, 1 µM, compound concentration 1 uM, replicate 1
[10] = 48 h, 1 µM, compound concentration 1 uM, replicate 2
[11] = 48 h, 10 µM, compound concentration 10 uM, replicate 1
[12] = 48 h, 10 µM, compound concentration 10 uM, replicate 2

## Cc1cn(-c2cc(NC(=O)c3ccc4c(c3)CN(c3cncnc3)C[C@@H]4C)cc(C(F)(F)F)c2)cn1
[1]
  Population Apoptotic (%): 15%
  Population Fragmented Nuclei (%): 25%
  Population Healthy Nuclei (%): 52%
  Population Hoechst High Intensity Objects (%): 20%
  Population Membrane Permeable-Phenotype (%): 5%
  Population Mitochondria Different-Phenotype (%): 6%
  Population Mitotic Cells (%): 84%
  Population Normal (%): 79%
  Population Pyknosed Nuclei (%): 22%
  Population Tubulin-Different-Phenotype (%): 4%
  Total Cell Count: 536
[2]
  Population Apoptotic (%): 8%
  Population Fragmented Nuclei (%): 6%
  Population Healthy Nuclei (%): 87%
  Population Hoechst High Intensity Objects (%): 3%
  Population Membrane Permeable-Phenotype (%): 2%
  Population Mitochondria Different-Phenotype (%): 8%
  Population Mitotic Cells (%): 91%
  Population Normal (%): 96%
  Population Pyknosed Nuclei (%): 5%
  Total Cell Count: 1397
[3]
  Population Apoptotic (%): 17%
  Population Fragmented Nuclei (%): 17%
  Population Healthy Nuclei (%): 62%
  Population Hoechst High Intensity Objects (%): 13%
  Population Membrane Permeable-Phenotype (%): 12%
  Population Mitochondria Different-Phenotype (%): 6%
  Population Mitotic Cells (%): 82%
  Population Normal (%): 86%
  Population Pyknosed Nuclei (%): 20%
  Population Tubulin-Different-Phenotype (%): 37%
  Total Cell Count: 653
[4]
  Population Apoptotic (%): 16%
  Population Fragmented Nuclei (%): 5%
  Population Healthy Nuclei (%): 88%
  Population Hoechst High Intensity Objects (%): 4%
  Population Membrane Permeable-Phenotype (%): 5%
  Population Mitochondria Different-Phenotype (%): 24%
  Population Mitotic Cells (%): 83%
  Population Normal (%): 95%
  Population Pyknosed Nuclei (%): 5%
  Population Tubulin-Different-Phenotype (%): 40%
  Total Cell Count: 1483
[5]
  Population Apoptotic (%): 23%
  Population Fragmented Nuclei (%): 16%
  Population Healthy Nuclei (%): 72%
  Population Hoechst High Intensity Objects (%): 15%
  Population Membrane Permeable-Phenotype (%): 9%
  Population Mitochondria Different-Phenotype (%): 3%
  Population Mitotic Cells (%): 76%
  Population Normal (%): 84%
  Population Pyknosed Nuclei (%): 11%
  Population Tubulin-Different-Phenotype (%): 3%
  Total Cell Count: 545
[6]
  Population Apoptotic (%): 6%
  Population Fragmented Nuclei (%): 15%
  Population Healthy Nuclei (%): 81%
  Population Hoechst High Intensity Objects (%): 2%
  Population Membrane Permeable-Phenotype (%): 5%
  Population Mitochondria Different-Phenotype (%): 2%
  Population Mitotic Cells (%): 93%
  Population Normal (%): 97%
  Population Pyknosed Nuclei (%): 2%
  Population Tubulin-Different-Phenotype (%): 5%
  Total Cell Count: 2221
[7]
  Population Apoptotic (%): 15%
  Population Fragmented Nuclei (%): 16%
  Population Healthy Nuclei (%): 73%
  Population Hoechst High Intensity Objects (%): 12%
  Population Membrane Permeable-Phenotype (%): 29%
  Population Mitochondria Different-Phenotype (%): 6%
  Population Mitotic Cells (%): 84%
  Population Normal (%): 87%
  Population Pyknosed Nuclei (%): 10%
  Population Tubulin-Different-Phenotype (%): 54%
  Total Cell Count: 740
[8]
  Population Apoptotic (%): 8%
  Population Fragmented Nuclei (%): 12%
  Population Healthy Nuclei (%): 84%
  Population Hoechst High Intensity Objects (%): 3%
  Population Membrane Permeable-Phenotype (%): 14%
  Population Mitochondria Different-Phenotype (%): 7%
  Population Mitotic Cells (%): 91%
  Population Normal (%): 96%
  Population Pyknosed Nuclei (%): 3%
  Population Tubulin-Different-Phenotype (%): 55%
  Total Cell Count: 2031

## Nc1nc2c(c(N3CCNCC3)n1)CCC1=C2[C@@H]2CCCC[C@@H]2O1
[1]
  Population Apoptotic (%): 34%
  Population Fragmented Nuclei (%): 7%
  Population Hoechst High Intensity Objects (%): 10%
  Population Membrane Permeable-Phenotype (%): 3%
  Population Mitochondria Different-Phenotype (%): 82%
  Population Mitotic Cells (%): 65%
  Population Normal (%): 89%
  Population Pyknosed Nuclei (%): 50%
  Population Tubulin-Different-Phenotype (%): 48%
  Total Cell Count: 236
[2]
  Population Apoptotic (%): 21%
  Population Fragmented Nuclei (%): 4%
  Population Healthy Nuclei (%): 41%
  Population Hoechst High Intensity Objects (%): 4%
  Population Membrane Permeable-Phenotype (%): 6%
  Population Mitochondria Different-Phenotype (%): 33%
  Population Mitotic Cells (%): 78%
  Population Normal (%): 95%
  Population Pyknosed Nuclei (%): 53%
  Population Tubulin-Different-Phenotype (%): 25%
  Total Cell Count: 217
[3]
  Population Apoptotic (%): 76%
  Population Fragmented Nuclei (%): 7%
  Population Healthy Nuclei (%): 33%
  Population Hoechst High Intensity Objects (%): 15%
  Population Membrane Permeable-Phenotype (%): 4%
  Population Mitochondria Different-Phenotype (%): 97%
  Population Mitotic Cells (%): 23%
  Population Normal (%): 84%
  Population Pyknosed Nuclei (%): 59%
  Population Tubulin-Different-Phenotype (%): 98%
  Total Cell Count: 238
[4]
  Population Apoptotic (%): 58%
  Population Fragmented Nuclei (%): 5%
  Population Healthy Nuclei (%): 32%
  Population Hoechst High Intensity Objects (%): 7%
  Population Membrane Permeable-Phenotype (%): 1%
  Population Mitochondria Different-Phenotype (%): 88%
  Population Mitotic Cells (%): 41%
  Population Normal (%): 92%
  Population Pyknosed Nuclei (%): 61%
  Population Tubulin-Different-Phenotype (%): 95%
  Total Cell Count: 200
[5]
  Population Apoptotic (%): 49%
  Population Fragmented Nuclei (%): 12%
  Population Healthy Nuclei (%): 59%
  Population Hoechst High Intensity Objects (%): 10%
  Population Membrane Permeable-Phenotype (%): 1%
  Population Mitochondria Different-Phenotype (%): 70%
  Population Mitotic Cells (%): 50%
  Population Normal (%): 89%
  Population Pyknosed Nuclei (%): 28%
  Population Tubulin-Different-Phenotype (%): 47%
  Total Cell Count: 298
[6]
  Population Apoptotic (%): 18%
  Population Fragmented Nuclei (%): 8%
  Population Hoechst High Intensity Objects (%): 3%
  Population Membrane Permeable-Phenotype (%): 2%
  Population Mitochondria Different-Phenotype (%): 29%
  Population Mitotic Cells (%): 81%
  Population Normal (%): 96%
  Population Pyknosed Nuclei (%): 32%
  Population Tubulin-Different-Phenotype (%): 29%
  Total Cell Count: 264
[7]
  Population Apoptotic (%): 80%
  Population Fragmented Nuclei (%): 8%
  Population Healthy Nuclei (%): 40%
  Population Hoechst High Intensity Objects (%): 27%
  Population Membrane Permeable-Phenotype (%): 0%
  Population Mitotic Cells (%): 19%
  Population Normal (%): 72%
  Population Pyknosed Nuclei (%): 51%
  Population Tubulin-Different-Phenotype (%): 95%
  Total Cell Count: 241
[8]
  Population Apoptotic (%): 81%
  Population Fragmented Nuclei (%): 3%
  Population Healthy Nuclei (%): 42%
  Population Hoechst High Intensity Objects (%): 16%
  Population Membrane Permeable-Phenotype (%): 2%
  Population Mitochondria Different-Phenotype (%): 100%
  Population Mitotic Cells (%): 18%
  Population Normal (%): 83%
  Population Pyknosed Nuclei (%): 54%
  Population Tubulin-Different-Phenotype (%): 100%
  Total Cell Count: 190
[9]
  Population Apoptotic (%): 36%
  Population Healthy Nuclei (%): 79%
  Population Hoechst High Intensity Objects (%): 7%
  Population Membrane Permeable-Phenotype (%): 1%
  Population Mitochondria Different-Phenotype (%): 25%
  Population Mitotic Cells (%): 63%
  Population Normal (%): 92%
  Population Pyknosed Nuclei (%): 11%
  Population Tubulin-Different-Phenotype (%): 26%
  Total Cell Count: 532
[10]
  Population Apoptotic (%): 12%
  Population Fragmented Nuclei (%): 8%
  Population Healthy Nuclei (%): 76%
  Population Hoechst High Intensity Objects (%): 4%
  Population Membrane Permeable-Phenotype (%): 9%
  Population Mitochondria Different-Phenotype (%): 12%
  Population Mitotic Cells (%): 87%
  Population Normal (%): 95%
  Population Pyknosed Nuclei (%): 14%
  Population Tubulin-Different-Phenotype (%): 35%
  Total Cell Count: 420
[11]
  Population Apoptotic (%): 66%
  Population Fragmented Nuclei (%): 12%
  Population Healthy Nuclei (%): 48%
  Population Hoechst High Intensity Objects (%): 45%
  Population Membrane Permeable-Phenotype (%): 1%
  Population Mitochondria Different-Phenotype (%): 93%
  Population Mitotic Cells (%): 33%
  Population Normal (%): 54%
  Population Pyknosed Nuclei (%): 39%
  Population Tubulin-Different-Phenotype (%): 96%
  Total Cell Count: 288
[12]
  Population Apoptotic (%): 74%
  Population Fragmented Nuclei (%): 7%
  Population Healthy Nuclei (%): 54%
  Population Hoechst High Intensity Objects (%): 37%
  Population Membrane Permeable-Phenotype (%): 2%
  Population Mitochondria Different-Phenotype (%): 90%
  Population Mitotic Cells (%): 25%
  Population Normal (%): 62%
  Population Pyknosed Nuclei (%): 37%
  Population Tubulin-Different-Phenotype (%): 91%
  Total Cell Count: 217
